Screens as filed in PubChem.
OX1R antag-1: OX1R (HCRTR1) antagonists, primary screen, fluorescence, CHO/OX1R cells, Fluo-8 calcium, orexin A; Orexin/Hypocretin receptor type 1 (Homo sapiens), O43613; Fluo-8 calcium fluorescence; inhibition, % at 5 µM; hit rate 0.43% among 330,000; AID 434989, 2010;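 active means inhibition above its plate's threshold, mean inhibition of all tested compounds on the plate plus 3 SD, cut at about 37% in these data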;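 further: 0% = orexin A challenge wells and 100% = SB-334867-A antagonist wells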
Target sequence (O43613 whole entry, looked up): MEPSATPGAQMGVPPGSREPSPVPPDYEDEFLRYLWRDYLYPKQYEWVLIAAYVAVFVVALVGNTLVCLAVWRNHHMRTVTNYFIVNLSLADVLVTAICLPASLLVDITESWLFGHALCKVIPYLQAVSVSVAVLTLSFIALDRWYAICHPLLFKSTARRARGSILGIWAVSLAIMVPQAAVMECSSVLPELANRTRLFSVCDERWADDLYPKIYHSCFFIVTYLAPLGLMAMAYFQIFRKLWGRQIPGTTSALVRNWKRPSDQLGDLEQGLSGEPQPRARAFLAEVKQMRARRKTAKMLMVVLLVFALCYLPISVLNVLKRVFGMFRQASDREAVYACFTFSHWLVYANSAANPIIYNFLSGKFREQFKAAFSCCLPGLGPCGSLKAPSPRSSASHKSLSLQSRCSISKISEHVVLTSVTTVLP
TAAR1 ag: human TAAR1 agonists, primary screen, Fluo-8 calcium fluorescence, CHO RD-HGA16 cells | Trace amine-associated receptor 1 (Homo sapiens), Q96RJ0 | hit rate 0.99% among 360,000 | vehicle wells 0%, saturating PEA agonist 100% | activation, % at 3 µM;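 active means activation above the mean activation of all test compounds in the run plus 3 SD, cut at about 38% in these data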
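test system = CHO RD-HGA16 cells carrying human TAAR1 plus Gα16 | schedule = 17-24 h seeding, 75 min 37 °C dye, 30 min RT | compound dosing = 3 µM single concentration | control set = DMSO and PEA EC100 | replicates = n 1 | signal = Fluo-8 fluorescence, 5 s baseline then 140 s kinetic read | measure = percent activation vs PEA EC100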
GPR7 antag: GPR7 receptor antagonists, primary screen, cell-based, fluorescence, single concentration; Neuropeptides B/W receptor type 1 (Homo sapiens), P48145; GPR7-expressing cells, fluorescence antagonist assay; inhibition, % at 4.4 µM; hit rate 1.1% among 290,000; AID 1861, 2009; in the data active means inhibition above about 16%, passing the limit was not always enough;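 further: cells stimulated with the agonist NPW; 0% = agonist with vehicle and 100% = vehicle without agonist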
OX1R antag-2: antagonists of human orexin 1 receptor (OX1R); OX1R-expressing cells, FRET antagonist read-out; inhibition, % at 6.6 µM; AID 485270, 2010; hit rate 1.8% among 330,000; Orexin/Hypocretin receptor type 1 (Homo sapiens), O43613; in the data active means inhibition mostly above about 38%, no sharp cut-off; inactive means mostly below about 40%;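 further: 0% = agonist challenge alone and 100% = reference antagonist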
TAAR1 antagonist: human TAAR1 antagonists, primary screen, Fluo-8 calcium fluorescence, CHO RD-HGA16 cells; antagonist; Trace amine-associated receptor 1 (Homo sapiens), Q96RJ0; hit rate 1.5% among 360,000; inhibition, % at 3 µM;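 active means inhibition above a per-plate cutoff, the mean inhibition of test compounds on that plate plus 3 SD, cut at about 49% in these data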;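 further: 0% = DMSO plus EC80 beta-PEA response and 100% = DMSO alone without agonist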
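Test system: CHO RD-HGA16 cells bearing hTAAR1 | Reagent: β-PEA, EC80 | Compound dosing: 3 µM, single point | Schedule: Dye loading 75 min at 37 °C, then 30 min room temperature | Signal: Calcium fluorescence with Fluo-8 | Evaluation: Percent inhibition of PEA-evoked calcium signal, max/basal emission ratio | Control set: DMSO-only wells and EC80 β-PEA-stimulated wells | Repeats: Singlicate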
CHO parental Ca: ATP-evoked calcium signal inhibitors, parental CHO, primary screen, counter-screen for OX1R antagonist project, cell-based, fluorescence, Fluo-8 calcium dye | parental CHO-K1, ATP-induced calcium, Fluo-8 fluorescence | inhibition, % at 5.6 µM | hit rate 0.63% among 330,000 | AID 463079, 2010;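 active means inhibition above that plate's mean sample inhibition plus 3 SD, cut at about 26% in these data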;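 further: 0% = ATP-challenged DMSO wells and 100% = DMSO wells without ATP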
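Material – parental CHO cells · Reagent – ATP stimulus · Compound – single nominal dose of 5.6 µM per compound · Detection – Fluo-8 fluorescence · Read-out basis – percent inhibition of calcium signal · Controls – ATP-challenged DMSO wells low, unchallenged DMSO wells high · Repeats – no replicates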
TAAR1 ag conf: human TAAR1 agonists, retest of hits, confirmation, Fluo-8 calcium fluorescence, CHO RD-HGA16 cells; shares compounds with TAAR1 ag; scaled: DMSO 0%, maximal phenethylamine 100%; activation, % at 3 µM; hit rate 82% among 2,400; AID 651783, 2012;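 active means activation above a cutoff set at the run's mean compound activation plus 3 SD, cut at about 39% in these data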
Ga16 nonsel ag: nonselective calcium mobilization agonists, CHO-Ga16 cells, counter-screen for hTAAR1 agonist project, cell-based, fluorescence, CHO-Ga16 parental line | Fluo-8 calcium fluorescence; normalized to maximal ATP response, DMSO zero | activation, % at 3 µM | shares compounds with TAAR1 ag | hit rate 50% among 2,400;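 active means activation above the run cutoff, the mean activation over all tested wells plus 3 SD, cut at about 12% in these data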;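 further: 0% = DMSO wells and 100% = maximal ATP response on the peak over basal ratio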
TAAR1 desensitize: TAAR1 desensitization by agonist hits, confirmation, counter-screen for TAAR1 agonist project, cell-based, fluorescence, tachyphylaxis. hit rate 46% among 2,400. inhibition, % at 3 µM. AID 651951, 2012. shares compounds with TAAR1 ag. CHO RD-HGA16 hTAAR1, Fluo-8 calcium, beta-PEA response inhibition;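 active means inhibition above the run cutoff, the mean inhibition of all test compounds plus 3 SD, cut at about 49% in these data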;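 further: beta-PEA stimulus applied at its EC80; loss of beta-PEA calcium signal after compound pretreatment read as receptor desensitization; 0% = DMSO with beta-PEA at EC80 and 100% = DMSO alone without agonist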
Ga16 antag count: inhibition of ATP-evoked calcium response in CHO-Ga16 cells, counter-screen for TAAR1 agonist project, cell-based, fluorescence | shares compounds with TAAR1 ag | CHO-Ga16 ATP-induced calcium, Fluo-8 fluorescence | inhibition, % at 3 µM | hit rate 39% among 2,400;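 active means inhibition above the plate's mean compound inhibition plus 3 SD, computed per plate, cut at about 22% in these data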;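 further: 0% = EC80 ATP with DMSO and 100% = DMSO wells without ATP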
Numbers without * were called inactive. Hits are enriched below; roughly 4.5% of the tested compounds scored in any of these assays.

Screening COc1ccccc1CCn1cnc(-c2ccc(Br)cc2)c1CC(C)C returned TAAR1 ag 65*, TAAR1 antagonist 71*, TAAR1 ag conf 82*, Ga16 nonsel ag 2, TAAR1 desensitize 56* and Ga16 antag count 10.
Screening CCOc1ccc(NC(=O)CN(C)C(=O)C2CCN(C(=O)c3ccc(Cl)cc3)CC2)cc1OCC returned OX1R antag-1 -24, TAAR1 ag -1, OX1R antag-2 1, TAAR1 antagonist -9 and CHO parental Ca -7.
N#Cc1c([N+](=O)[O-])cc([N+](=O)[O-])cc1S(=O)(=O)Cc1ccccc1 was read as OX1R antag-1 -2, TAAR1 ag 48*, OX1R antag-2 28, TAAR1 antagonist 45, CHO parental Ca 17, TAAR1 ag conf 9, Ga16 nonsel ag 9, TAAR1 desensitize 42 and Ga16 antag count 45*.
CC(C)C[C@H]1COc2cc(N3CCOCC3)ccc2S(=O)(=O)N1 was read as TAAR1 ag 2 and TAAR1 antagonist -5.
O=C1c2ccccc2S(=O)(=O)c2cc(C(=O)N3CCN(c4ncccn4)CC3)ccc21 was read as OX1R antag-1 -7, TAAR1 ag 10, OX1R antag-2 27, TAAR1 antagonist 13 and CHO parental Ca 4.
For O=C1c2cccc3c(O)ccc(c23)C(=O)N1Cc1ccco1 the results were TAAR1 ag 132*, GPR7 antag -1, TAAR1 antagonist 39, TAAR1 ag conf 158*, Ga16 nonsel ag 188*, TAAR1 desensitize 74* and Ga16 antag count 80*.
For CCCCCCCCCCCCCCC(O)C[N+](C)(CCO)CCO (stereo not drawn) the results were TAAR1 ag 54*, TAAR1 antagonist 77*, TAAR1 ag conf 18, Ga16 nonsel ag 4, TAAR1 desensitize 36 and Ga16 antag count 30*.
Screening O=C1C2C3C=CC(C3)C2C(=O)N1/N=C/c1cc(Br)cc([N+](=O)[O-])c1O (stereo not drawn) returned OX1R antag-1 -1, TAAR1 ag 2, GPR7 antag -4, OX1R antag-2 36, TAAR1 antagonist -4 and CHO parental Ca -6.
Clc1ccc(/C=N/Nc2ncnc3ccccc23)cc1Cl was read as OX1R antag-1 -12, TAAR1 ag 45*, GPR7 antag -2, OX1R antag-2 22, TAAR1 antagonist 14, CHO parental Ca -20, TAAR1 ag conf 19, Ga16 nonsel ag 13*, TAAR1 desensitize 14 and Ga16 antag count -2.
Screening CCc1c(-c2ccccc2Br)ncn1CCc1ccccc1OC returned TAAR1 ag 44*, TAAR1 antagonist 53*, TAAR1 ag conf 70*, Ga16 nonsel ag 11, TAAR1 desensitize 59* and Ga16 antag count 28*.
